Source: ChEMBL document CHEMBL1122039, “Design of more potent and selective antagonists of the antidiuretic responses to arginine-vasopressin devoid of antidiuretic agonism” (J Med Chem, 1982)
Numbered stars: 1 amine (or outer) side, 2 acyl side, 3 side chain; on linkers, the order of the positions; unused ones are H or OH. Bridge positions count the residues as written; N and C are the ends. Peptide text beside a SMILES is read from it. X1 = O=C(CC1(S[*:2])CCCCC1)[*:1]

How the values were obtained:
Rattus norvegicus [1] = species: Rattus norvegicus; experiment: Effective dose required for antiantidiuretic activity in rats.; format: functional, Urine
Outline: (§1)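 Antidiuretic assay in rats under ethanol anesthesia. Antagonist given at two doses, a high and a low one. The USP posterior pituitary standard was injected 20 min later, or 10 min later for non-agonist analogues.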

Rattus norvegicus [2] = species: Rattus norvegicus; experiment: Effective dose required for anti-oxytocic activity in rat uterus; format: functional
Rattus norvegicus [3] = species: Rattus norvegicus; experiment: Effective dose required for anti-vasopressor activity in phenoxybenzamine-treated rats under urethane anesthesia; format: functional
Outline: (§2)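 Intravenous vasopressor assay in phenoxybenzamine-treated rats under urethane anesthesia, with the USP posterior pituitary standard as agonist. Antagonist given at a high and a low dose.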

Rattus norvegicus [4] = experiment: In vivo anti-oxytocic activity in rat uterus; format: functional, organism-based; settings: read-out: pA2 (converted)
Rattus norvegicus [5] = species: Rattus norvegicus; experiment: Antivasopressor activity in rats.; format: functional, organism-based; settings: read-out: pA2 (converted); outline: as §2
Rattus norvegicus [6] = species: Rattus norvegicus; experiment: In vitro anti-oxytocic activity in rat uterus (no Mg2+); format: functional; settings: read-out: pA2 (converted)
Rattus norvegicus [7] = species: Rattus norvegicus; experiment: Antiantidiuretic activity in rats.; format: functional, organism-based; settings: Urine, read-out: pA2 (converted); outline: as §1
Rattus norvegicus [8] = species: Rattus norvegicus; experiment: In vitro anti-oxytocic activity in rat uterus (0.5 mM Mg2+); format: functional; settings: read-out: pA2 (converted)
[9] = Selectivity ratio for antioxyticic potency to antidiuretic potency; format: functional, Urine
[10] = Selectivity ratio for anti-vasopressor potency to antidiuretic potency; format: functional, Urine
[11] = ED ratio (anti-oxytocic ED/antiantidiuretic ED) of the compound; format: functional, Urine
[12] = ED ratio (anti-vasopressor ED/antiantidiuretic ED) of the compound; format: functional, Urine

Compound | Effective dose (Rattus norvegicus [1]) [nM/kg] | Effective dose (Rattus norvegicus [2]) [nM/kg] | Effective dose (Rattus norvegicus [3]) [nM/kg] | Kb (Rattus norvegicus [4]) [µM] | Kb (Rattus norvegicus [5]) [µM] | Kb (Rattus norvegicus [6]) [µM] | Kb (Rattus norvegicus [7]) [µM] | Kb (Rattus norvegicus [8]) [µM] | Selectivity [9] | Selectivity [10] | ED ratio [11] | ED ratio [12]
CC(C)[C@@H]1NC(=O)[C@H](Cc2ccccc2)NC(=O)[C@@H](Cc2ccc(O)cc2)NC(=O)CC2(CCCCC2)SSC[C@@H](C(=O)N2CCC[C@H]2C(=O)N[C@H](CCCN=C(N)N)C(=O)NCC(N)=O)NC(=O)[C@H](CC(N)=O)NC1=O | 6.3 | 8.1 | 0.6 | 0.117 | 0.00891 | 0.0102 | 0.0933 | 0.0166 |  |  |  | 
CC(C)[C@@H]1NC(=O)[C@H](Cc2ccccc2)NC(=O)[C@@H](Cc2ccc(O)cc2)NC(=O)CC2(CCCCC2)SSC[C@@H](C(=O)N2CCC[C@H]2C(=O)N[C@@H](CCCN=C(N)N)C(=O)NCC(N)=O)NC(=O)[C@H](CC(N)=O)NC1=O |  | 6.9 |  | 0.0977 | 0.00389 | 0.00776 | 0.0309 | 0.0166 | 1 | 1 | 3.1 | 0.13
CC(C)C[C@H]1NC(=O)CC2(CCCCC2)SSC[C@@H](C(=O)N2CCC[C@H]2C(=O)N[C@@H](CCCN=C(N)N)C(=O)NCC(N)=O)NC(=O)[C@H](CC(N)=O)NC(=O)[C@H](C(C)C)NC(=O)[C@H](Cc2ccccc2)NC1=O | 1.2 | 61 | 26 | 0.891 | 0.355 | 0.0479 | 0.0162 | 0.0417 | 16 | 170 | 51 | 22
CC(C)[C@@H]1NC(=O)[C@H](Cc2ccccc2)NC(=O)[C@@H](Cc2ccccc2)NC(=O)CC2(CCCCC2)SSC[C@@H](C(=O)N2CCC[C@H]2C(=O)N[C@@H](CCCN=C(N)N)C(=O)NCC(N)=O)NC(=O)[C@H](CC(N)=O)NC1=O | 0.67 | 8.9 | 0.58 | 0.12 | 0.00871 |  | 0.00851 |  |  |  |  | 
CC(C)[C@@H]1NC(=O)[C@H](Cc2ccccc2)NC(=O)[C@@H](CCCN=C(N)N)NC(=O)CC2(CCCCC2)SSC[C@@H](C(=O)N2CCC[C@H]2C(=O)N[C@@H](CCCN=C(N)N)C(=O)NCC(N)=O)NC(=O)[C@H](CC(N)=O)NC1=O | >90 |  | ~260 |  | 3.98 | > 10 | > 1.26 |  |  |  |  | 
CC(C)[C@@H]1NC(=O)[C@H](Cc2ccccc2)NC(=O)CNC(=O)CC2(CCCCC2)SSC[C@@H](C(=O)N2CCC[C@H]2C(=O)N[C@@H](CCCN=C(N)N)C(=O)NCC(N)=O)NC(=O)[C@H](CC(N)=O)NC1=O (GFVNCPRG-NH2; linker N-5 via X1) |  |  |  |  |  | 2.88 |  | > 20 |  |  |  | 
CC(C)[C@@H]1NC(=O)[C@H](Cc2ccccc2)NC(=O)[C@H](Cc2ccc(O)cc2)NC(=O)CC2(CCCCC2)SSC[C@@H](C(=O)N2CCC[C@H]2C(=O)N[C@@H](CCCN=C(N)N)C(=O)NCC(N)=O)NC(=O)[C@H](CC(N)=O)NC1=O |  | 26 |  | 0.339 | 0.0107 | 0.0457 |  | 0.049 |  |  |  | 
CC[C@@H](C)[C@H]1NC(=O)CC2(CCCCC2)SSC[C@@H](C(=O)N2CCC[C@H]2C(=O)N[C@@H](CCCN=C(N)N)C(=O)NCC(N)=O)NC(=O)[C@H](CC(N)=O)NC(=O)[C@H](C(C)C)NC(=O)[C@H](Cc2ccccc2)NC1=O | 0.7 | 44 | 8.2 | 0.617 | 0.115 | 0.0105 | 0.0105 |  |  |  |  | 
CC(C)[C@@H]1NC(=O)[C@H](Cc2ccccc2)NC(=O)[C@@H](C)NC(=O)CC2(CCCCC2)SSC[C@@H](C(=O)N2CCC[C@H]2C(=O)N[C@@H](CCCN=C(N)N)C(=O)NCC(N)=O)NC(=O)[C@H](CC(N)=O)NC1=O |  |  | 177 |  | 1.62 | 0.692 |  | 9.77 |  |  |  | 
CC(C)[C@@H]1NC(=O)[C@H](Cc2ccccc2)NC(=O)[C@@H](C(C)C)NC(=O)CC2(CCCCC2)SSC[C@@H](C(=O)N2CCC[C@H]2C(=O)N[C@@H](CCCN=C(N)N)C(=O)NCC(N)=O)NC(=O)[C@H](CC(N)=O)NC1=O | 2.3 | 220 | 27 | 3.24 | 0.389 | 0.0126 | 0.0331 | 0.129 | 31 | 92 | 96 | 12
